In ChEMBL document CHEMBL4270594, “Design, synthesis and pharmacological evaluation of new 3-(1H-benzimidazol-2-yl)quinolin-2(1H)-one derivatives as potential antitumor agents” (Eur J Med Chem, 2018):
Activity calls are given as the source filed them. No cut-off for these calls is given here.

Key:
SK-OV-3 = experiment: Cytotoxicity against human SKOV3 cells after 48 hrs by MTT assay; assay type: functional, cell-based; conditions: SK-OV-3, 48 h
Outline: (§1)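 MTT cytotoxicity assay run against HepG2 and BEL-7404 liver cancer, SK-OV-3 ovarian, NCI-H460 large-cell lung cancer and HL-7702 normal liver cells. 5-fluorouracil and cisplatin served as positive controls. IC50 is given as mean ± SD of three repeat experiments.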

NCI-H460 = experiment: Cytotoxicity against human NCI-H460 cells after 48 hrs by MTT assay; assay type: functional, cell-based; conditions: NCI-H460, 48 h; outline: as §1
HepG2 [1] = experiment: Cytotoxicity against human HepG2 cells after 48 hrs by MTT assay; assay type: functional, cell-based; conditions: HepG2, 48 h; outline: as §1
L02 = experiment: Cytotoxicity against human HL-7702 cells after 48 hrs by MTT assay; assay type: cell-based; conditions: L02, 48 h; outline: as §1
BEL-7404 tumor cell line [2] = experiment: Cytotoxicity against human Bel7404 cells after 48 hrs by MTT assay; assay type: functional, cell-based; conditions: BEL-7404, 48 h; outline: as §1
HepG2 [3] = experiment: Upregulation of p53 protein expression in human HepG2 cells at 10 uM after 12 hrs by Western blot analysis; assay type: functional, cell-based
BEL-7404 tumor cell line [4] = experiment: Antitumor activity against human Bel7404 cells xenografted in Balb/c nude mouse assessed as relative tumor volume increment rate at 25 mg/kg/2 days, ip for 20 days measured on day 21 post last dose relative to control; assay type: functional
BEL-7404 tumor cell line [5] = experiment: Antitumor activity against human Bel7404 cells xenografted in Balb/c nude mouse assessed as tumor growth inhibition at 25 mg/kg/2 days, ip for 20 days measured on day 21 post last dose relative to control; assay type: functional; conditions: BEL-7404, ip, read-out: TGI

How did the IC50 (SK-OV-3) turn out when `O=c1[nH]c2cc3c(cc2cc1-c1nc2cc(Br)ccc2[nH]1)OCO3` was run?
Its IC50 is greater than 100 µM.

What about the IC50 (NCI-H460) of the same compound?
The IC50 was greater than 100 µM.

What about the IC50 (HepG2 [1]) of the same compound?
The IC50 was greater than 100 µM.

What about the IC50 (L02) of the same compound?
The IC50 was greater than 100 µM.

And the IC50 (BEL-7404 tumor cell line [2])?
Its IC50 is greater than 100 µM.

Which results are given for `Cc1ccc2[nH]c(=O)c(-c3nc4ccccc4[nH]3)cc2c1`?
IC50 (SK-OV-3): > 100 µM; IC50 (NCI-H460): > 100 µM; IC50 (HepG2 [1]): > 100 µM; IC50 (L02): > 100 µM; IC50 (BEL-7404 tumor cell line [2]): > 100 µM

`Cc1ccc2[nH]c(=O)c(-c3nc4cc(C)c(C)cc4[nH]3)cc2c1` was tested. Which IC50 (SK-OV-3) did it give?
Its IC50 is greater than 100 µM.

And the IC50 (NCI-H460)?
The IC50 was greater than 100 µM.

What about the IC50 (HepG2 [1]) of the same compound?
Its IC50 is greater than 100 µM.

What about the IC50 (L02) of the same compound?
The IC50 was greater than 100 µM.

What about the IC50 (BEL-7404 tumor cell line [2]) of the same compound?
Its IC50 is greater than 100 µM.

Which IC50 (SK-OV-3) does the source give for `COc1ccc2[nH]c(=O)c(-c3nc4cc(F)ccc4[nH]3)cc2c1` here?
The IC50 was greater than 100 µM.

And the IC50 (NCI-H460)?
The IC50 was greater than 100 µM.

And the IC50 (HepG2 [1])?
Its IC50 is greater than 100 µM.

And the IC50 (L02)?
Its IC50 is greater than 100 µM.

What about the IC50 (BEL-7404 tumor cell line [2]) of the same compound?
The IC50 was greater than 100 µM.

`COc1ccc2[nH]c(=O)c(-c3nc4cc(C)c(C)cc4[nH]3)cc2c1` was tested. Which IC50 (SK-OV-3) did it give?
The IC50 was greater than 100 µM.

What about the IC50 (NCI-H460) of the same compound?
The IC50 was greater than 100 µM.

What about the IC50 (HepG2 [1]) of the same compound?
The IC50 was greater than 100 µM.

And the IC50 (L02)?
Its IC50 is greater than 100 µM.

What about the IC50 (BEL-7404 tumor cell line [2]) of the same compound?
Its IC50 is greater than 100 µM.

Which IC50 (SK-OV-3) does the source give for `Cc1ccc2[nH]c(=O)c(-c3nc4cc([N+](=O)[O-])ccc4[nH]3)cc2c1` here?
The IC50 was greater than 100 µM.

And the IC50 (NCI-H460)?
Its IC50 is greater than 100 µM.

What about the IC50 (HepG2 [1]) of the same compound?
Its IC50 is greater than 100 µM.

And the IC50 (L02)?
Its IC50 is greater than 100 µM.

What about the IC50 (BEL-7404 tumor cell line [2]) of the same compound?
The IC50 was greater than 100 µM.

With `O=c1[nH]c2cc3c(cc2cc1-c1nc2ccccc2[nH]1)OCO3` as the compound, how does the IC50 (SK-OV-3) read?
The IC50 was 32.2 µM.

And the IC50 (NCI-H460)?
The IC50 was greater than 100 µM.

What about the IC50 (HepG2 [1]) of the same compound?
Its IC50 is 25.6 µM.

And the IC50 (L02)?
Its IC50 is greater than 100 µM.

What about the IC50 (BEL-7404 tumor cell line [2]) of the same compound?
The IC50 was greater than 100 µM.

What does the source list for `COc1ccc2[nH]c(=O)c(-c3nc4cc([N+](=O)[O-])ccc4[nH]3)cc2c1`?
IC50 (SK-OV-3): > 100 µM; IC50 (NCI-H460): > 100 µM; IC50 (HepG2 [1]): > 100 µM; IC50 (L02): > 100 µM; IC50 (BEL-7404 tumor cell line [2]): > 100 µM

For `Cc1ccc2[nH]c(=O)c(-c3nc4cc(Br)ccc4[nH]3)cc2c1`, which IC50 (SK-OV-3) is on record?
The IC50 was greater than 100 µM.

And the IC50 (NCI-H460)?
Its IC50 is greater than 100 µM.

What about the IC50 (HepG2 [1]) of the same compound?
Its IC50 is greater than 100 µM.

And the IC50 (L02)?
Its IC50 is greater than 100 µM.

What about the IC50 (BEL-7404 tumor cell line [2]) of the same compound?
Its IC50 is greater than 100 µM.

Which results are given for `Cc1cc2nc(-c3cc4cc5c(cc4[nH]c3=O)OCO5)[nH]c2cc1C`?
IC50 (SK-OV-3): 10.6 µM; IC50 (NCI-H460): 23.8 µM; IC50 (HepG2 [1]): 18.7 µM; IC50 (L02): > 100 µM; IC50 (BEL-7404 tumor cell line [2]): 15.7 µM

Which IC50 (SK-OV-3) does the source give for `COc1ccc2[nH]c(=O)c(-c3nc4cc(Br)ccc4[nH]3)cc2c1` here?
The IC50 was greater than 100 µM.

And the IC50 (NCI-H460)?
Its IC50 is greater than 100 µM.

What about the IC50 (HepG2 [1]) of the same compound?
The IC50 was greater than 100 µM.

And the IC50 (L02)?
Its IC50 is greater than 100 µM.

And the IC50 (BEL-7404 tumor cell line [2])?
The IC50 was greater than 100 µM.

With `O=c1[nH]c2ccccc2cc1-c1nc2cc(Br)ccc2[nH]1` as the compound, how does the IC50 (SK-OV-3) read?
Its IC50 is 11.4 µM.

And the IC50 (NCI-H460)?
Its IC50 is 16.8 µM.

And the IC50 (HepG2 [1])?
The IC50 was 10.8 µM.

What about the IC50 (L02) of the same compound?
Its IC50 is greater than 100 µM.

What about the IC50 (BEL-7404 tumor cell line [2]) of the same compound?
The IC50 was 14.5 µM.

What does the source list for `O=c1[nH]c2cc3c(cc2cc1-c1nc2cc([N+](=O)[O-])ccc2[nH]1)OCO3`?
IC50 (SK-OV-3): > 100 µM; IC50 (NCI-H460): > 100 µM; IC50 (HepG2 [1]): > 100 µM; IC50 (L02): > 100 µM; IC50 (BEL-7404 tumor cell line [2]): > 100 µM

What does the source list for `COc1ccc2[nH]c(=O)c(-c3nc4ccccc4[nH]3)cc2c1`?
IC50 (SK-OV-3): > 100 µM; IC50 (NCI-H460): > 100 µM; IC50 (HepG2 [1]): > 100 µM; IC50 (L02): > 100 µM; IC50 (BEL-7404 tumor cell line [2]): > 100 µM

For `Cc1cc2nc(-c3cc4ccccc4[nH]c3=O)[nH]c2cc1C`, which IC50 (SK-OV-3) is on record?
The IC50 was greater than 100 µM.

And the IC50 (NCI-H460)?
Its IC50 is greater than 100 µM.

And the IC50 (HepG2 [1])?
Its IC50 is greater than 100 µM.

And the IC50 (L02)?
Its IC50 is greater than 100 µM.

What about the IC50 (BEL-7404 tumor cell line [2]) of the same compound?
The IC50 was greater than 100 µM.

Which IC50 (SK-OV-3) does the source give for `O=c1[nH]c2ccccc2cc1-c1nc2ccccc2[nH]1` here?
The IC50 was 13.8 µM.

And the IC50 (NCI-H460)?
The IC50 was greater than 100 µM.

And the IC50 (HepG2 [1])?
The IC50 was 29.6 µM.

What about the IC50 (L02) of the same compound?
Its IC50 is greater than 100 µM.

And the IC50 (BEL-7404 tumor cell line [2])?
The IC50 was greater than 100 µM.

And the Activity (HepG2 [3])?
The Activity was “inactive”.

`O=c1[nH]c2cc3c(cc2cc1-c1nc2cc(F)ccc2[nH]1)OCO3` was tested. Which IC50 (SK-OV-3) did it give?
Its IC50 is greater than 100 µM.

What about the IC50 (NCI-H460) of the same compound?
Its IC50 is greater than 100 µM.

What about the IC50 (HepG2 [1]) of the same compound?
The IC50 was 12.4 µM.

And the IC50 (L02)?
The IC50 was greater than 100 µM.

What about the IC50 (BEL-7404 tumor cell line [2]) of the same compound?
The IC50 was 10.3 µM.

With `COc1ccc2[nH]c(=O)c(-c3nc4cc(Cl)ccc4[nH]3)cc2c1` as the compound, how does the IC50 (SK-OV-3) read?
The IC50 was greater than 100 µM.

What about the IC50 (NCI-H460) of the same compound?
The IC50 was greater than 100 µM.

What about the IC50 (HepG2 [1]) of the same compound?
Its IC50 is greater than 100 µM.

And the IC50 (L02)?
The IC50 was greater than 100 µM.

And the IC50 (BEL-7404 tumor cell line [2])?
Its IC50 is greater than 100 µM.

Which IC50 (SK-OV-3) does the source give for `Cc1ccc2[nH]c(=O)c(-c3nc4cc(F)ccc4[nH]3)cc2c1` here?
The IC50 was greater than 100 µM.

And the IC50 (NCI-H460)?
Its IC50 is greater than 100 µM.

And the IC50 (HepG2 [1])?
The IC50 was greater than 100 µM.

And the IC50 (L02)?
The IC50 was greater than 100 µM.

What about the IC50 (BEL-7404 tumor cell line [2]) of the same compound?
The IC50 was greater than 100 µM.

What does the source list for `Cc1ccc2[nH]c(=O)c(-c3nc4cc(Cl)ccc4[nH]3)cc2c1`?
IC50 (SK-OV-3): 33 µM; IC50 (NCI-H460): 36.5 µM; IC50 (HepG2 [1]): 26.6 µM; IC50 (L02): > 100 µM; IC50 (BEL-7404 tumor cell line [2]): 39 µM

With `O=c1[nH]c2ccccc2cc1-c1nc2cc([N+](=O)[O-])ccc2[nH]1` as the compound, how does the IC50 (SK-OV-3) read?
The IC50 was greater than 100 µM.

And the IC50 (NCI-H460)?
Its IC50 is greater than 100 µM.

What about the IC50 (HepG2 [1]) of the same compound?
The IC50 was greater than 100 µM.

And the IC50 (L02)?
The IC50 was greater than 100 µM.

What about the IC50 (BEL-7404 tumor cell line [2]) of the same compound?
Its IC50 is greater than 100 µM.

With `O=c1[nH]cc(F)c(=O)[nH]1` [FLUOROURACIL] as the compound, how does the T/C (BEL-7404 tumor cell line [4]) read?
Its T/C is 56.1%.

What about the inhibition in vivo at 25 mg/kg (BEL-7404 tumor cell line [5]) of the same compound?
The inhibition in vivo at 25 mg/kg was 34.5%.

What about the IC50 (BEL-7404 tumor cell line [2]) of the same compound?
Its IC50 is 40.2 µM.

How did the IC50 (SK-OV-3) turn out when `O=c1[nH]c2ccccc2cc1-c1nc2cc(F)ccc2[nH]1` was run?
The IC50 was 18.3 µM.

What about the IC50 (NCI-H460) of the same compound?
Its IC50 is 24.2 µM.

And the IC50 (HepG2 [1])?
The IC50 was 15.2 µM.

What about the IC50 (L02) of the same compound?
Its IC50 is greater than 100 µM.

What about the IC50 (BEL-7404 tumor cell line [2]) of the same compound?
Its IC50 is 27.4 µM.
